For one assay, the species on record is Homo sapiens. As to the kind of experiment: Inhibition of U-46,619 (1 uM)-induced platelet aggregation in human platelet-rich plasma(PRP). Format: functional. In a few lines:
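Citrated blood (1/10 volume 3.8% trisodium citrate) from volunteers free of platelet-affecting medication for 10 days; PRP spun at 100g for 12 min. Compound or vehicle preincubated with PRP for 1 min at 37 °C. Aggregation induced with U46619 and followed for 3 min.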

Another assay addresses T1, Thromboxane A2 receptor (Homo sapiens, UniProt P21731).
T1 sequence (P21731 whole entry): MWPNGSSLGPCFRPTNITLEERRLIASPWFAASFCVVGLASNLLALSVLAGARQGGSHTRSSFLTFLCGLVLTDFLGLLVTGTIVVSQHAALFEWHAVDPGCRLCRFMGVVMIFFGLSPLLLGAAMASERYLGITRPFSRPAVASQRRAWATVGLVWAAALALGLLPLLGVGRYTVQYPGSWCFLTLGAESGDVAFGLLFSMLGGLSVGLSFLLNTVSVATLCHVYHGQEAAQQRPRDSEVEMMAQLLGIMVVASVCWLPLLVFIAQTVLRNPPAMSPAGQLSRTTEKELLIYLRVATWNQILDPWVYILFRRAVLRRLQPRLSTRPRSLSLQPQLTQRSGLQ
As to the kind of experiment: In vitro for antagonistic activity against […]. Format: functional. In a few lines: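 Buffer was 10 mM Hepes, 2 mM CHAPS and 10 μM indomethacin, pH 7.4. Competitor range 10^-10 to 10^-5 M; incubation 30 °C for 30 min; stopped with ice-cold 25 mM Tris pH 7.4 and filtered. Nonspecific binding taken with 10 μM SQ29548. Run in triplicate.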

The next assay has as its target T2, Thromboxane-A synthase (Homo sapiens, UniProt P24557).
T2 sequence (P24557 whole entry): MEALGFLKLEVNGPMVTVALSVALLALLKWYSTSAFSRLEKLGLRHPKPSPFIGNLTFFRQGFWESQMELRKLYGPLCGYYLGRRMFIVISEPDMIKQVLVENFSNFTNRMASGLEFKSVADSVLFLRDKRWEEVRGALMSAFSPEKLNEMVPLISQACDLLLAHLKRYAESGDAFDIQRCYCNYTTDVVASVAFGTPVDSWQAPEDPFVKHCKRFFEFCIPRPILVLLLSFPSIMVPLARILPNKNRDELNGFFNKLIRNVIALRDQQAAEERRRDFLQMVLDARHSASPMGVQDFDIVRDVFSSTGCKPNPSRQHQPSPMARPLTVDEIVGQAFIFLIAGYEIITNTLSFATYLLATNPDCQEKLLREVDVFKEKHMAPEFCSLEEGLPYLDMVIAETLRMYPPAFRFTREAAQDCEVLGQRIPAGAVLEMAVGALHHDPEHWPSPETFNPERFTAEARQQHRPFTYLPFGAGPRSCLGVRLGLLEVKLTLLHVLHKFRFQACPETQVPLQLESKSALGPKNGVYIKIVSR
As to the kind of experiment: In vitro for inhibitory activity against thromboxane synthase. The procedure, abridged: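 Compound or vehicle incubated with whole human blood for 30 min at 37 °C, then serum was prepared. Serum TXB2, the stable TXA2 metabolite, was measured by radioimmunoassay. Run in triplicate.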

By IC50 is commonly meant the point on the concentration scale where inhibition reaches its midpoint. Take `CC(OCCCNC(=O)c1coc(-c2ccc(/C(=C\CCCCC(=O)O)c3cccnc3)cc2)n1)C1CCCCC1` (configuration not stated): in the assay listed under Homo sapiens, the IC50 was 5000 nM.

In the case of `O=C(O)CCCC/C=C(\c1ccc(-c2nc(C(=O)NCCCCOc3ccccc3)co2)cc1)c1cccnc1`, the half-inhibitory concentration (IC50) in the assay filed under Homo sapiens is 500 nM.

By Kd is commonly meant a measure of binding affinity in units of concentration. Read a high Kd as a looser complex. `O=C(O)CCCC/C=C(\c1ccc(-c2nc(C(=O)NCCc3ccccc3)co2)cc1)c1cccnc1` came in with a Kd at Thromboxane A2 receptor of 82.4 nM. This compound yielded a half-maximal inhibitory concentration (IC50) against Thromboxane-A synthase of 9.4 nM.

Compound `COc1ccc(CCCNC(=O)c2coc(-c3ccc(/C(=C\CCCCC(=O)O)c4cccnc4)cc3)n2)cc1` yielded a Kd on Thromboxane A2 receptor of 119 nM. The compound further came in with an IC50 against Thromboxane-A synthase of 2.7 nM.

In the assay filed under Homo sapiens, `O=C(O)CCCC/C=C(\c1ccc(-c2nc(C(=O)N[C@@H]3C[C@H]3c3ccccc3)co2)cc1)c1cccnc1` returned a half-inhibitory concentration (IC50) of 5000 nM.

Consider `O=C(O)CCCC/C=C(\c1ccc(-c2nc(C(=O)NCCOCc3ccccc3)co2)cc1)c1cccnc1`, for which, at Thromboxane A2 receptor, the dissociation constant (Kd) amounted to 156 nM. The IC50 at Thromboxane-A synthase is 47.5 nM.

`O=C(O)CCCC/C=C(\c1ccc(-c2nc(C(=O)NCCCCC3CCCCC3)co2)cc1)c1cccnc1` displayed an IC50 in the assay filed under Homo sapiens of 400 nM.

On Thromboxane A2 receptor, `O=C(O)CCCC/C=C(\c1ccc(-c2nc(C(=O)NCCOCC3CCCCC3)co2)cc1)c1cccnc1` registered a Kd of 43.3 nM. In addition, half-maximal inhibition at Thromboxane-A synthase (IC50) required 36.7 nM.

Regarding `CCOCCCNC(=O)c1coc(-c2ccc(/C(=C\CCCCC(=O)O)c3cccnc3)cc2)n1`, at Thromboxane A2 receptor, the Kd was determined as 1400 nM.

Turning to `O=C(O)CCCC/C=C(\c1ccc(-c2nc(C(=O)NCCCN3CCOCC3)co2)cc1)c1cccnc1`, half-maximal inhibition against Thromboxane-A synthase (IC50) required 50.8 nM.

`O=C(O)CCCC/C=C(\c1ccc(-c2nc(C(=O)NS(=O)(=O)c3ccc(Cl)cc3)co2)cc1)c1cccnc1`: it took 4000 nM to reach half-maximal inhibition in the assay filed under Homo sapiens (IC50).

Regarding `O=C(O)CCCCO/N=C(/c1cccnc1)c1cccc(C(F)(F)F)c1` [RIDOGREL], the Kd on Thromboxane A2 receptor amounted to 8000 nM. Besides, on Thromboxane-A synthase, the 50% inhibitory concentration (IC50) was determined as 14.7 nM.

The values above are taken from ChEMBL document CHEMBL1131443, “Development of dual-acting agents for thromboxane receptor antagonism and thromboxane synthase inhibition. 3. Synthesis and biological activities of oxazolecarboxamide-substituted omega-phenyl-omega-(3-pyridyl)alkenoic acid derivatives and related compounds” (J Med Chem, 1998).
